In ChEMBL document CHEMBL3627669, “Wittig derivatization of sesquiterpenoid polygodial leads to cytostatic agents with activity against drug resistant cancer cells and capable of pyrrolylation of primary amines” (2015):
Activity calls are given as the source filed them. No cut-off for these calls is given here.

Key:
A549 = experiment: Cytotoxicity against human A549 cells assessed as growth inhibition incubated for 72 hrs by MTT assay; type: functional; details: A549, 72 h
In short: (§1)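 MTT assay. Stocks of 100 or 50 mM in DMSO. Cells seeded at line-dependent density, grown 24–72 h, then treated across […] for 72 h. Negative control 0.1% DMSO, positive control 1 μM phenylarsine oxide. GI50 is the concentration reducing viability 50% relative to control, averaged over experiments each run in sextuplicate.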

SK-MEL-28 = experiment: Cytotoxicity against human SK-MEL-28 cells assessed as growth inhibition incubated for 72 hrs by MTT assay; type: functional; details: SK-MEL-28, 72 h; in short: as §1
MCF7 = experiment: Cytotoxicity against human MCF7 cells assessed as growth inhibition incubated for 72 hrs by MTT assay; type: functional; details: MCF7, 72 h; in short: as §1
[1] = Cytotoxicity against human U373 cells assessed as growth inhibition incubated for 72 hrs by MTT assay; type: functional, U-373MG ATCC; details: U373 MG; in short: as §1
[2] = Cytotoxicity against human Hs683 cells assessed as growth inhibition incubated for 72 hrs by MTT assay; type: functional; details: Hs 683, 72 h; in short: as §1
U-373MG ATCC [3] = experiment: Cytotostatic activity on human U373 cells assessed as change in cell morphology at 35 uM after 72 hrs by videomicroscopic analysis; type: functional, cell-based
U-373MG ATCC [4] = experiment: Cytotoxicity against human U373 cells assessed as necrotic and late apoptotic cells at 35 uM after 72 hrs by Trypan blue assay; type: functional, cell-based
In short: (§2)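 U373 cells treated 72 h, stained with trypan blue and imaged. Cells were then fixed with ice-cold methanol and restained as an internal positive control. Single experiment in triplicate.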

[5] = Cytotoxicity against human MES-SA cells assessed as growth inhibition incubated for 48 hrs by MTT assay; type: functional
In short: (§3)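 MTT assay on MES-SA and MES-SA/Dx5 uterine sarcoma cells in RPMI-1640 with 10% FBS. Dx5 cells were selected by stepwise doxorubicin exposure from 100 to 500 nM and maintained in 500 nM doxorubicin. Cells treated 48 h. GI50 is the concentration reducing viability 50% relative to DMSO control, from two independent experiments with 4 replicates each.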

[6] = Cytotoxicity against human MES-SA/Dx5 cells assessed as growth inhibition incubated for 48 hrs by MTT assay; type: functional; details: MES-SA/Dx5, 48 h; in short: as §3
SCC-4 = experiment: Cytotoxicity against docetaxel-resistant human SCC4 cells assessed as growth inhibition; type: functional, cell-based
SCC-25 = experiment: Cytotoxicity against cisplatin-resistant human SCC25 cells assessed as growth inhibition; type: functional, cell-based
PC-3 = experiment: Cytotoxicity against docetaxel-resistant human PC3 cells assessed as growth inhibition; type: functional, cell-based
Glioma cell [7] = experiment: Cytotoxicity against cdkn2a-deficient mouse neurosphere glioma cells at 20 uM after 24 hrs; type: functional, cell-based
Glioma cell [8] = experiment: Cytotoxicity against cdkn2a-deficient EGFRvIII amplified mouse neurosphere glioma cells using bis-AAF-R110 as substrate at 20 uM preincubated for 24 hrs followed by substrate addition measured after 2 hrs by fluorescence analysis; type: functional, cell-based
In short: (§4)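 GBM neurosphere primary cultures carrying cdkn2a deletion with PDGFB or EGFRvIII amplification. Plated at 0.015×10^6 cells/well, 5 replicates per condition, in DMEM-F12 without phenol red. Cell suspension then mixed with bis-AAF-R110 substrate for 2 h at 37 °C and fluorescence read at 485/520 nm. After blank subtraction, signals were normalized to vehicle (=1) to give fold relative cytotoxicity. Mean ± SD of two independent experiments.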

Glioma cell [9] = experiment: Cytotoxicity against cdkn2a/TRPV1 doubly deficient PDGFB amplified mouse neurosphere glioma cells using bis-AAF-R110 as substrate at 20 uM preincubated for 24 hrs followed by substrate addition measured after 2 hrs by fluorescence analysis; type: functional, cell-based; in short: as §4
[10] = molecular target: Transient receptor potential cation channel subfamily V member 1 (Rattus norvegicus) (UniProt O35433); experiment: Displacement of [3H]-RTX from vanilloid site of TRPV1 receptor in rat spinal cord at 10 uM incubated for 60 mins by scintillation counting analysis
In short: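 Rat spinal cord homogenized in buffer A (pH 7.4, HEPES/sucrose salts). Membranes collected from a 35,000g spin. Binding run with 0.5 mg/mL membranes, 0.25 mg/mL BSA, 2 nM [3H]-RTX, and compound at 10 μM, for 60 min at 37 °C. Nonspecific binding defined with 100 μM unlabeled RTX. Reaction stopped on ice with α1-acid glycoprotein, then centrifuged and the pellet counted by scintillation. Result is % specific binding, mean ± SEM of 3 experiments.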

[11] = molecular target: Transient receptor potential cation channel subfamily V member 1 (Homo sapiens) (UniProt Q8NER1); experiment: Activity at TRPV1 in human MDA-MB--231 cells assessed as sustained and asynchronous increase in cytosolic Ca2+ level at 20 uM by FURA2-based fluorescence imaging analysis; type: cell-based
U-373MG ATCC [12] = experiment: Cytotostatic activity on human U373 cells assessed as change in cell morphology at 25 uM after 72 hrs by videomicroscopic analysis; type: functional, cell-based
Glioma cell [13] = experiment: Cytotoxicity against cdkn2a-deficient mouse neurosphere glioma cells at 10 uM after 24 hrs; type: functional, cell-based
In short: (§5)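 Primary glioma neurosphere cultures were plated at 0.015×10^6 cells/well (5 replicates) in phenol red-free DMEM-F12. Cells were mixed with bis-AAF-R110 and incubated 2 h at 37 °C, with fluorescence read at 485/520 nm. Signal was blank-subtracted and expressed as fold change over vehicle (mean ± SD, two independent experiments).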

Glioma cell [14] = experiment: Cytotoxicity against cdkn2a-deficient EGFRvIII amplified mouse neurosphere glioma cells using bis-AAF-R110 as substrate at 10 uM preincubated for 24 hrs followed by substrate addition measured after 2 hrs by fluorescence analysis; type: functional, cell-based; in short: as §5
Glioma cell [15] = experiment: Cytotoxicity against cdkn2a/TRPV1 doubly deficient PDGFB amplified mouse neurosphere glioma cells using bis-AAF-R110 as substrate at 10 uM preincubated for 24 hrs followed by substrate addition measured after 2 hrs by fluorescence analysis; type: functional, cell-based; in short: as §5
[16] = molecular target: Transient receptor potential cation channel subfamily V member 1 (Homo sapiens) (UniProt Q8NER1); experiment: Activity at TRPV1 in human MDA-MB--231 cells assessed as transient and synchronous increase in cytosolic Ca2+ level at 80 uM by FURA2-based fluorescence imaging analysis; type: cell-based
U-373MG ATCC [17] = experiment: Cytotostatic activity on human U373 cells assessed as change in cell morphology at 100 uM after 72 hrs by videomicroscopic analysis; type: functional, cell-based
U-373MG ATCC [18] = experiment: Cytotoxicity against human U373 cells assessed as necrotic and late apoptotic cells at 100 uM after 72 hrs by Trypan blue assay; type: functional, cell-based; in short: as §2
[19] = molecular target: Transient receptor potential cation channel subfamily V member 1 (Homo sapiens) (UniProt Q8NER1); experiment: Activity at TRPV1 in human MDA-MB--231 cells assessed as transient and synchronous increase in cytosolic Ca2+ level at 80 uM in presence of TRPV1 blocker capsazepine by FURA2-based fluorescence imaging analysis; type: cell-based

Transient receptor potential cation channel subfamily V member 1 (Homo sapiens), sequence (Q8NER1 whole entry): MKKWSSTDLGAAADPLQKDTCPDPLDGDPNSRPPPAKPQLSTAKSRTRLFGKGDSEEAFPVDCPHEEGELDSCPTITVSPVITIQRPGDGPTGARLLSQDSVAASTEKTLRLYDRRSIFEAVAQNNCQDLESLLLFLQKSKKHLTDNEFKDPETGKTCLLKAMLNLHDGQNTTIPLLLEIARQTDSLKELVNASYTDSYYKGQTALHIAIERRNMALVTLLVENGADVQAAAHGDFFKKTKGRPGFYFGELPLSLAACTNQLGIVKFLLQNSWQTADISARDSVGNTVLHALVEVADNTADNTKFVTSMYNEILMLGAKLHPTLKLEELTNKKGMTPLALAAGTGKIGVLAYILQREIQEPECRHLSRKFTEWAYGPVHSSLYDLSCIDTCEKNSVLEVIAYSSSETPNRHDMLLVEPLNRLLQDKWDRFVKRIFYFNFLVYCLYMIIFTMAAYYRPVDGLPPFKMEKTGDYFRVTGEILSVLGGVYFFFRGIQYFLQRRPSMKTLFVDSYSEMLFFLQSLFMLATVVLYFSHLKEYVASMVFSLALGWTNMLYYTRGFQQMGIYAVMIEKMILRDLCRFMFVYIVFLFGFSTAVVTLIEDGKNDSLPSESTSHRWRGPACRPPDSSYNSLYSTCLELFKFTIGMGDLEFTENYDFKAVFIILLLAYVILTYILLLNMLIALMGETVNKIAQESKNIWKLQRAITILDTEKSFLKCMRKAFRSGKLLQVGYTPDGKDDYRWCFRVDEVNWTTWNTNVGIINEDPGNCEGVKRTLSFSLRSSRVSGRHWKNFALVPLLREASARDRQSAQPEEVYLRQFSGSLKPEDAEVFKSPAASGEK
Transient receptor potential cation channel subfamily V member 1 (Rattus norvegicus), sequence (O35433 whole entry): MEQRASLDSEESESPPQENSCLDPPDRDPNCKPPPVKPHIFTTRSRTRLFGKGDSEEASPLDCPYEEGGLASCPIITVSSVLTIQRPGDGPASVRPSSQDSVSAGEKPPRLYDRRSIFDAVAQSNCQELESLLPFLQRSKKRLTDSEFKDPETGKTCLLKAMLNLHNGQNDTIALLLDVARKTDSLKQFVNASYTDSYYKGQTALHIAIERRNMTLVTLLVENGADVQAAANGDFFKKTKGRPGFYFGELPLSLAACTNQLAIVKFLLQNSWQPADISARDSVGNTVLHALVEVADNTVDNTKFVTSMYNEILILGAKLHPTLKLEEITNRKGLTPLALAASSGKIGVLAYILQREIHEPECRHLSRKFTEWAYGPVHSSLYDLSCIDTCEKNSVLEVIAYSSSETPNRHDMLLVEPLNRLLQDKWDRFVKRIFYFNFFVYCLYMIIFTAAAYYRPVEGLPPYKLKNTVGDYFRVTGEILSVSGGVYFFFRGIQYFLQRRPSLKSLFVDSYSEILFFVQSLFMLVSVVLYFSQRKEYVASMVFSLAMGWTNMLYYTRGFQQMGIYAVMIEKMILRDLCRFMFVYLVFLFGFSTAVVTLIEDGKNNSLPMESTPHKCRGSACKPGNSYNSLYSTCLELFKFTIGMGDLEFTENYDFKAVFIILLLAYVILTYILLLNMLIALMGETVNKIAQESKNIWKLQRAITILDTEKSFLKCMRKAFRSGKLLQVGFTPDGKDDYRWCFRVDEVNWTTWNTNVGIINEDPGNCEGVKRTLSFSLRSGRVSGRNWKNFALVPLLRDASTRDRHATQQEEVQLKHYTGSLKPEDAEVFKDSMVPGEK

| SMILES | GI50 (A549) | GI50 (SK-MEL-28) | GI50 (MCF7) | GI50 [1] | GI50 [2] | further results |
| --- | --- | --- | --- | --- | --- | --- |
| CC(C)(C)OC(=O)/C=C/C1=CC[C@H]2C(C)(C)CCC[C@]2(C)[C@H]1C=O | 29 µM | 41 µM | 32 µM | 40 µM | 29 µM |  |
| COC(=O)/C=C/C=C/C1=CC[C@H]2C(C)(C)CCC[C@]2(C)[C@H]1C=O | 29 µM | 25 µM | 31 µM | 27 µM | 12 µM |  |
| C#CCCCOC(=O)/C=C/C1=CC[C@H]2C(C)(C)CCC[C@]2(C)[C@H]1C=O | 30 µM | 36 µM | 30 µM | 35 µM | 33 µM | Activity (U-373MG ATCC [3]): Active; Activity (U-373MG ATCC [4]): inactive |
| CC[C@]1(O)C[C@@H]2CN(CCc3c([nH]c4ccccc34)[C@@](C(=O)OC)(c3cc4c(cc3OC)N(C)[C@H]3[C@@](O)(C(=O)OC)[C@H](OC(C)=O)[C@]5(CC)C=CCN6CC[C@]43[C@@H]65)C2)C1 [VINBLASTINE] |  |  |  |  |  | GI50 [5]: 0.006 µM; GI50 [6]: 5 µM |
| COC(=O)/C=C/C1=CC[C@H]2C(C)(C)CCC[C@]2(C)[C@H]1C=O | 21 µM | 27 µM | 7 µM | 22 µM | 24 µM | GI50 [5]: 40 µM; GI50 [6]: 45 µM; growth inhibition (GI) (SCC-4): Active; growth inhibition (GI) (SCC-25): Active; growth inhibition (GI) (PC-3): Active; growth inhibition (GI) (Glioma cell [7]): Active; growth inhibition (GI) (Glioma cell [8]): Active; growth inhibition (GI) (Glioma cell [9]): Active; Activity [10]: inactive; Activity [11]: Active; Activity (U-373MG ATCC [12]): Active |
| CC(=O)/C=C/C1=CC[C@H]2C(C)(C)CCC[C@]2(C)[C@H]1C=O | 24 µM | 28 µM | 20 µM | 25 µM | 22 µM |  |
| CCOC(=O)/C(C)=C/C1=CC[C@H]2C(C)(C)CCC[C@]2(C)[C@H]1C=O | 26 µM | 37 µM | 27 µM | 37 µM | 28 µM |  |
| CC(=O)O[C@H]1C(=O)[C@@]2(C)[C@H]([C@H](OC(=O)c3ccccc3)[C@]3(O)C[C@H](OC(=O)[C@H](O)[C@@H](NC(=O)c4ccccc4)c4ccccc4)C(C)=C1C3(C)C)[C@]1(OC(C)=O)CO[C@@H]1C[C@@H]2O [PACLITAXEL] |  |  |  |  |  | GI50 [5]: 0.007 µM; GI50 [6]: 10 µM |
| CCOC(=O)/C=C/C1=CC[C@H]2C(C)(C)CCC[C@]2(C)[C@H]1C=O | 25 µM | 29 µM | 30 µM | 37 µM | 29 µM |  |
| CC1(C)CCC[C@]2(C)[C@@H](C=O)C(/C=C/C(=O)OCc3ccccc3)=CC[C@@H]12 | 28 µM | 39 µM | 27 µM | 39 µM | 31 µM |  |
| C=C(C)[C@@H]1CCC(C)=C[C@H]1c1c(O)cc(CCCCC)cc1O |  |  |  |  |  | growth inhibition (GI) (Glioma cell [13]): Active; growth inhibition (GI) (Glioma cell [14]): Active; growth inhibition (GI) (Glioma cell [15]): inactive |
| CC1(C)CCC[C@]2(C)[C@@H](C=O)C(/C=C/C#N)=CC[C@@H]12 | 27 µM | 42 µM | 31 µM | 36 µM | 28 µM |  |
| CC1(C)CCC[C@]2(C)[C@@H](C=O)C(C=O)=CC[C@@H]12 [POLYGODIAL] | 90 µM | 65 µM | 75 µM | > 100 µM | 95 µM | inhibition [10]: 76%; Activity [16]: Active; Activity (U-373MG ATCC [17]): inactive; Activity (U-373MG ATCC [18]): Active; Activity [19]: inactive |
